Results from PubChem BioAssay AID504425 (Johns Hopkins Ion Channel Center, 2011).
Activity calls are given as the source filed them.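 How the source made its calls: active means compound that lowers Cav3.3 T-type calcium current at some tested dose and yields a usable dose response curve; inactive means the rest.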

Target: Voltage-dependent T-type calcium channel subunit alpha-1I (Homo sapiens) (UniProt Q9P0X4)
Assay: inhibitors of CACNA1I calcium current – automated patch clamp, HEK293 cells, selectivity assay for Cav3.2 inhibitor project, dose response (AID 504425)
Conditions: HEK293 Cav3.3, automated patch clamp current; for current change, negative = inhibition: at 30 µM (top of the series)
Procedure, shortened: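 Timing: compound exposure 3 min; material: Cav3.3-expressing stable HEK293 cell line; probe or stimulus: voltage step, -100 mV to -30 mV, 1 s; measure: % current change relative to pre-compound current in each well; signal: perforated-patch population patch clamp, peak inward current, linear leak subtraction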

Voltage-dependent T-type calcium channel subunit alpha-1I (Homo sapiens), sequence (Q9P0X4 whole entry, looked up): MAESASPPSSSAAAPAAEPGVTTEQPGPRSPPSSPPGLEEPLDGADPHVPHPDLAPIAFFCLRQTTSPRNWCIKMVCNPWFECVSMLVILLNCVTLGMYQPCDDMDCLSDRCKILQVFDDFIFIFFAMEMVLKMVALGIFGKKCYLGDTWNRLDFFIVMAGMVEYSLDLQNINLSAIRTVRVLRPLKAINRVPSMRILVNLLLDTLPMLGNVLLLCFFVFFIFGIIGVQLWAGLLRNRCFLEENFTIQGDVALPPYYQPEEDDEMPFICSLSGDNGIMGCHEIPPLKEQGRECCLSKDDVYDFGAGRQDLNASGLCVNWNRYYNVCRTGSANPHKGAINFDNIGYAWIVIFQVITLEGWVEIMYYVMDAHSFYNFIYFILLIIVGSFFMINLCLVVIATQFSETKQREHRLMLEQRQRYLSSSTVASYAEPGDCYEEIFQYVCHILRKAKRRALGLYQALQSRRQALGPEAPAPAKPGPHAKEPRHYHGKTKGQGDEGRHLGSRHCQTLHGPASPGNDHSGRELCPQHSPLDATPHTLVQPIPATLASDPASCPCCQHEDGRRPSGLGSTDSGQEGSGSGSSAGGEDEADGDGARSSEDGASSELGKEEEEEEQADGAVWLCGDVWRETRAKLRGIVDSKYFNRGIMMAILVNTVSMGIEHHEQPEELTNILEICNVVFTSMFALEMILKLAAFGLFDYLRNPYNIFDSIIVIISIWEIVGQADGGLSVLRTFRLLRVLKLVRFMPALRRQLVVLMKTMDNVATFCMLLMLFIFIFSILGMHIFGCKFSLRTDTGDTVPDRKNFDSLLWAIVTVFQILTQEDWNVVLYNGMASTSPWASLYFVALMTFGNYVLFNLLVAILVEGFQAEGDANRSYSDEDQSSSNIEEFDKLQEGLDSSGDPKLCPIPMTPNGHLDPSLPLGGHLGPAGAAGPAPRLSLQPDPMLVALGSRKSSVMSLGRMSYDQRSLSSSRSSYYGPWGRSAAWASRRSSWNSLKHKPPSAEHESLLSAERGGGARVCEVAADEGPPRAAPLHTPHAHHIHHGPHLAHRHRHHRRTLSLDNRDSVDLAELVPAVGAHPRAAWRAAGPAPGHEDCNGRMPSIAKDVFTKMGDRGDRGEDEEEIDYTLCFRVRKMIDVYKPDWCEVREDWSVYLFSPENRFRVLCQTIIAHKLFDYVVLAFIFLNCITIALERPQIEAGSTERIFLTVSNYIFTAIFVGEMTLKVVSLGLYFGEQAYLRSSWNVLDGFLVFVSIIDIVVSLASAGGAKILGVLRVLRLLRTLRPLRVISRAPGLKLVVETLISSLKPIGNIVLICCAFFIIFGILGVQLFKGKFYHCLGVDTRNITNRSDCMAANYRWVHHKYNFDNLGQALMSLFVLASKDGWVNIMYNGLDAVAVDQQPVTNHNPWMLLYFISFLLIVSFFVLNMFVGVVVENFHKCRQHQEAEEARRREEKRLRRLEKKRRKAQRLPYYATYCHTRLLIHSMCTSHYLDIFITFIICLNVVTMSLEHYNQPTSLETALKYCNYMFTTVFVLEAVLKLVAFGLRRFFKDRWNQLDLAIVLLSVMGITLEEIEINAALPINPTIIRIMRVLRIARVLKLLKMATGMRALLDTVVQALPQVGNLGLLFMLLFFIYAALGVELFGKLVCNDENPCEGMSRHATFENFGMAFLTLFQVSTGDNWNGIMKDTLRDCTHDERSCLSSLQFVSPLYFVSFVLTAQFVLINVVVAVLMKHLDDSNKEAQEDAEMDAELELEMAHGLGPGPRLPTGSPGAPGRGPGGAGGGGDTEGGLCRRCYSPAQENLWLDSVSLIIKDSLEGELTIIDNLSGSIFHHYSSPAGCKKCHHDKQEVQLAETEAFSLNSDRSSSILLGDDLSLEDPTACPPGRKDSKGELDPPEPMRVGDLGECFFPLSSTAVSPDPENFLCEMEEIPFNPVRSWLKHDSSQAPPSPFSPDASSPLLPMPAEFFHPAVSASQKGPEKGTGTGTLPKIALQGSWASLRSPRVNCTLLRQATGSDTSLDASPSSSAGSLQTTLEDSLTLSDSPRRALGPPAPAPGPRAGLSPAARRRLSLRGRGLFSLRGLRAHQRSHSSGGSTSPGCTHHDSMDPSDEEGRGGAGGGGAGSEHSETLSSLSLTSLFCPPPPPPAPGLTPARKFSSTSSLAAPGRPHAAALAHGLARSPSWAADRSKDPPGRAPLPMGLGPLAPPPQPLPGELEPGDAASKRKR

| IC50 | SMILES | current change, negative = inhibition |
| --- | --- | --- |
| 11 µM | O=C(COc1ccc(F)cc1Cl)Nc1nnc(-c2ccc(F)c(F)c2)o1 | – |
| – | CC(C)(C)Cc1nnc(NC(=O)COc2ccc(Cl)cc2Cl)o1 | inactive |
| – | Cc1ccc(-c2nnc(NC(=O)COc3ccc(F)cc3Cl)o2)cc1C | inactive |
| 0.275 µM | CC(C)(C)CCN1C[C@@H]2C(CNC(=O)c3cc(Cl)cc(Cl)c3)[C@@H]2C1 (some centres undefined) | – |
